As usually defined, the GI50 is the concentration at which growth is held to half of that of the control. Usually kcat stands for the number of substrate molecules converted per active site and unit of time at saturation. The term Km denotes the concentration of substrate that gives half-maximal velocity. In general, kcat/Km refers to the second-order rate constant that governs catalysis at low substrate concentration.

In data set [1] the target is T1, P450 2W1 (Homo sapiens, UniProt Q8TAV3).
T1 sequence (Q8TAV3 23-490): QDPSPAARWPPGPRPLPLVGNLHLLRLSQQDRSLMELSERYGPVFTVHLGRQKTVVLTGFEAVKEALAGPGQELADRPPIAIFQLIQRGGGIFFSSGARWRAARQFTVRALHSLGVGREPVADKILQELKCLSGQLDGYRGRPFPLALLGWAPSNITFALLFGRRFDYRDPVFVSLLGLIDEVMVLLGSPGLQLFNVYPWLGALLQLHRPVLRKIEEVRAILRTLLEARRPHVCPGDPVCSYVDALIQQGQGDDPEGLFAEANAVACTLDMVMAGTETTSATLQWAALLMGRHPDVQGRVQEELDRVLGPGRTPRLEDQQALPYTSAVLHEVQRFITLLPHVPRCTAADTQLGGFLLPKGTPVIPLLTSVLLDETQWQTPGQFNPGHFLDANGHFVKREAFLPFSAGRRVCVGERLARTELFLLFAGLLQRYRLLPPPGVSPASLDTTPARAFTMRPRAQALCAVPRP
Nature of the data set: Preliminary incubation with P450 2W1, products by HPLC-UV. It is filed as in vitro ADME. Particulars: recombinant human P450 2W1. In outline:
(§1)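 Recombinant human P450 at 0.3–0.8 μM, either in E. coli membranes or purified and reconstituted with 2-fold excess NADPH-P450 reductase plus 30 μM DLPC. Substrate 100 μM with NADPH-generating system in 0.10 M potassium phosphate, pH 7.4; 37 °C for 30–60 min. Extracted into 2 volumes CH2Cl2, residue taken up in CH3CN. Read by C18 HPLC with photodiode-array UV, acetonitrile/water gradient containing 0.5% formic acid.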

Another data set concerns the target T2, P450 2S1 (Homo sapiens, UniProt Q96SQ9).
T2 sequence (Q96SQ9 1-504): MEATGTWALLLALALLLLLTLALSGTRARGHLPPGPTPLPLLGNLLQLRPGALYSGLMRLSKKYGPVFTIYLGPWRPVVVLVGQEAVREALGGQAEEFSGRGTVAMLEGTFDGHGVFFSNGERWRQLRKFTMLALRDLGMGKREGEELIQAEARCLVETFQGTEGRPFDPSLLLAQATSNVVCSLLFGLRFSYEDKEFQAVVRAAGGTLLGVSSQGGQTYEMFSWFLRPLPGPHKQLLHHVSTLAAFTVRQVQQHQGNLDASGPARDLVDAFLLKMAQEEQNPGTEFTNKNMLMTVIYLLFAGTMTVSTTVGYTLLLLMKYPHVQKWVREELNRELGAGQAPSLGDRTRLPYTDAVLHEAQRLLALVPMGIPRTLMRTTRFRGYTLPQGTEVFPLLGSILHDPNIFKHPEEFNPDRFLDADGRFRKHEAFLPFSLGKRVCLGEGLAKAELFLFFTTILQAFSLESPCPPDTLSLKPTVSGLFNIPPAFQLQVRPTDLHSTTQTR
Put plainly: Preliminary incubation with P450 2S1, products by HPLC-UV. Particulars: recombinant human P450 2S1. It is filed as in vitro ADME. In outline:
as §1

A further data set deals with MCF-7 cells. Particulars: ref [12], [13]; cited from earlier work.
Another data set relates to MDA 468 cells. The note with it: ref [12], [13]; cited from earlier work.
For data set [2], the target named is T1, P450 2W1. Nature of the data set: Steady-state kinetics of P450 2W1-catalyzed oxidation. It is filed as in vitro ADME. In outline: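 Same P450 and NADPH-generating levels as qualitative incubations, in 0.10 M phosphate, pH 7.4. Substrate 0–200 μM, in duplicate, at 37 °C. With 2W1: 10 min (dimethoxyphenyl substrate) or 15 min (aminophenyl substrate); with 1A1: 15 and 25 min respectively. CH2Cl2 quench, benzothiazole internal standard added, extract quantified by HPLC-UV. Km and kcat from nonlinear regression.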

Data set [3] deals with P450 2W1, P450 1A1, or human liver microsomes. Nature of the data set: GSH adduct formation from oxidation products. Particulars: 5 mM GSH, 100 μM substrate, LC-MS. The class given is in vitro ADME. The procedure, abridged: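 P450 2W1 or 1A1 in E. coli membranes, or human liver microsomes pooled from ten donors, at 0.50 μM with 100 μM substrate, 5 mM GSH and 4 μg mL−1 catalase. Incubated 12–15 h at 37 °C, stopped with 2 volumes CH3CN; supernatant analysed by ESI+ LC-MS.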

A further data set deals with T3, P450 1A1 (Homo sapiens, UniProt P04798).
T3 sequence (P04798 1-512): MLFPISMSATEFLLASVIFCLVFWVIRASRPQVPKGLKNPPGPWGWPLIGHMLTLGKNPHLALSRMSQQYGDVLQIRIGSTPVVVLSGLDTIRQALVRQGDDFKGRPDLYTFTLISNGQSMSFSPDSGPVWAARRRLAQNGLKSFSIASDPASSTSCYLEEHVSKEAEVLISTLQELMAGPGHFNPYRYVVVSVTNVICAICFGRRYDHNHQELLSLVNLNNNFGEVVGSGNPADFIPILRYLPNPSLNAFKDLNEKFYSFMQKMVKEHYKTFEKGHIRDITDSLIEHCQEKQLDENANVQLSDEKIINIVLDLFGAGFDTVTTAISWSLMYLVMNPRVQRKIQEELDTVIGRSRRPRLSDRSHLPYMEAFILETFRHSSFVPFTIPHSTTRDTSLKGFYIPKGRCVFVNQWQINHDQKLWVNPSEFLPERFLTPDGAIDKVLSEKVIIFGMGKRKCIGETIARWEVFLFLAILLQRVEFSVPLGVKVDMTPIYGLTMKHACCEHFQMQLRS
Put plainly: Steady-state kinetics of P450 1A1-catalyzed oxidation. The class given is in vitro ADME. The note with it: oxidation of 5F 203 to form 8a.

The next data set concerns IGROV-1 cells. Particulars: ref [12], [13]; cited from earlier work.
The subject of data set [4] is colon, lung, and breast cancer cell lines. Particulars: ref [19]; cited from earlier work.
Data set [5] can be described thus: Solubility in organic solvents. The note with it: in CHCl3 and CH3OH. The class given is physicochemical.
In the next data set the test system is dGuo. Nature of the data set: dGuo adduct formation with synthetic 10. The note with it: after Ac2O activation, 37 °C under argon 2 h, LC-MS m/z 524.
Substrate in data set [6]: Cc1cc(-c2nc3cc(F)ccc3s2)ccc1N
Put plainly: Steady-state kinetics of P450 1A1-catalyzed oxidation. The class given is in vitro ADME, human. Particulars: pH 7.4, 37.0 °C.

Substrate in data set [7]: COc1ccc(-c2nc3cc(F)ccc3s2)cc1OC
The data set is described as above. The class given is in vitro ADME, human. Particulars: other: P450 1A1, substrate GW 610, product 4c; pH 7.4; 37.0 °C.

[8] abbreviates: other: P450 1A1, substrate 5F 203, product 8a.
[9] abbreviates: other: P450 1A1, substrate 5F 203, product 8b.

Some results are limits rather than exact numbers.

`c1ccc(-c2nc3ccccc3s2)cc1` [2-phenylbenzothiazole, reference compound]: the “product formation on incubation with P450 2W1” value on P450 2W1 [1] is “No products were observed”. Moreover, at P450 2S1, the “product formation on incubation with P450 2S1” value was “No products were observed”.

With `Cc1cc(-c2nc3cc(F)ccc3s2)ccc1N` [5F 203, 2-(4-Amino-3-methylphenyl)-5-fluorobenzothiazole], the GI50 in the data set on MCF-7 cells, in the data set on MDA 468 cells and in the data set with IGROV-1 cells was under 1 nM in each case. Further, the turnover number (kcat) on P450 2W1 [2] (P450 2W1, substrate 5F 203, product 8a) stood at 0.0158 ± 0.0017 s⁻¹; at P450 2W1 [2] (P450 2W1, substrate 5F 203, product 10), 0.00933 ± 0.001 s⁻¹. Further, the Km at 15 min at P450 2W1 [2] (human, pH 7.4, Km, P450 2W1, substrate 5F 203, product 8a) was found to be 31 ± 11 µM; on P450 2W1 [2] (human, pH 7.4, Km, P450 2W1, substrate 5F 203, product 10) it was 35 ± 12 µM. Also, the GSH conjugate formation result in [3] was “detected”. Besides, the “product formation on incubation with P450 2W1” value at P450 2W1 [1] is “Products were formed”. The “product formation on incubation with P450 2S1” value on P450 2S1 was “no products were observed”. Moreover, the “efficiency of P450 1A1 relative to P450 2W1” value at P450 1A1 was ~ 2 fold.

For `COc1ccc(-c2nc3cc(F)ccc3s2)cc1OC` [GW 610, 5-Fluoro-2-(3,4-dimethoxyphenyl)-benzothiazole], the kcat at P450 2W1 [2] (P450 2W1, substrate GW 610, product 4c) is 0.0633 ± 0.0067 s⁻¹. In addition, the “efficiency of P450 2W1 relative to P450 1A1” value on P450 2W1 [2] (formation of 4c from GW 610) was 5 fold. At P450 2W1 [2] (human, pH 7.4, Km, P450 2W1, substrate GW 610, product 4c), the Km at 10 min is 22 ± 7 µM. The GSH conjugate formation entry in data set [3] is “detected”. Besides, the “product formation on incubation with P450 2W1” value on P450 2W1 [1] is reported as “Products were formed”. Further, the “product formation on incubation with P450 2S1” value at P450 2S1 is “no products were observed”. Besides, the GI50 in data set [4] is under 0.1 nM.

Take `Cc1cc(-c2nc3cc(F)ccc3s2)ccc1NO` [compound 10, 2-(4-Hydroxylamino-3-methylphenyl)-5-fluorobenzothiazole]: in data set [5], the solubility result was “very poor”. In the data set with dGuo, the dGuo adduct formation entry is listed as “consistent with a dGuo adduct of compound 10”.

B1: P450 1A1 (Homo sapiens) (protein)
chain: MLFPISMSATEFLLASVIFCLVFWVIRASRPQVPKGLKNPPGPWGWPLIGHMLTLGKNPHLALSRMSQQYGDVLQIRIGSTPVVVLSGLDTIRQALVRQGDDFKGRPDLYTFTLISNGQSMSFSPDSGPVWAARRRLAQNGLKSFSIASDPASSTSCYLEEHVSKEAEVLISTLQELMAGPGHFNPYRYVVVSVTNVICAICFGRRYDHNHQELLSLVNLNNNFGEVVGSGNPADFIPILRYLPNPSLNAFKDLNEKFYSFMQKMVKEHYKTFEKGHIRDITDSLIEHCQEKQLDENANVQLSDEKIINIVLDLFGAGFDTVTTAISWSLMYLVMNPRVQRKIQEELDTVIGRSRRPRLSDRSHLPYMEAFILETFRHSSFVPFTIPHSTTRDTSLKGFYIPKGRCVFVNQWQINHDQKLWVNPSEFLPERFLTPDGAIDKVLSEKVIIFGMGKRKCIGETIARWEVFLFLAILLQRVEFSVPLGVKVDMTPIYGLTMKHACCEHFQMQLRS
In the case of B1, the Michaelis-Menten constant (Km) in [6] (setting [8]) was 32 ± 9 µM; in [6] (setting [9]) it was 29 ± 8 µM; in [7], 10 ± 3 µM. Besides, the turnover number (kcat) in data set [6] (setting [8]) amounted to 0.0283 ± 0.00333 s⁻¹; in data set [6] (setting [9]), 0.0517 ± 0.005 s⁻¹; in [7], 0.00617 ± 0.0005 s⁻¹. In addition, the kcat/Km in [6] (setting [8]) was 900 ± 333 M⁻¹ s⁻¹; in data set [6] (setting [9]), 1830 ± 500 M⁻¹ s⁻¹; in data set [7] it was 600 ± 167 M⁻¹ s⁻¹.
